Only some compounds are listed: those with a hit (about 3.8% of all), similar ones and a draw of the others.
KCNK9 inh = inhibitors of human KCNK9 two-pore domain potassium channel | 310,000 tested, 1.2% active | Q9NPC2 | HEK293 KCNK9, FluxOR thallium flux fluorescence; hits give low values | B-score at 10 µM;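 active means ratio B-score over 3 SD below the library mean, with starting fluorescence within 5 SD of its mean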;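 further: negative B-score means less thallium flux so channel inhibition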
KCNQ1 pot = potentiators or activators of human KCNQ1 potassium channel; AID 2648; 310,000 tested, 0.35% active; B-score at 10 µM; CHO-K1 KCNQ1, thallium flux FluxOR fluorescence; hits give high values;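 active means fluorescence ratio B-score, a plate-corrected score, at least three library SD, with initial intensity B-score within 5 SD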
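Assay system: CHO-K1 cells stably expressing KCNQ1. Medium: assay buffer for compound exposure, DMSO matched across wells. Timing: 37 °C overnight plating, 90-min dark dye load, 20-min compound pretreatment. Signal: kinetic FluxOR fluorescence, 10 s baseline plus 110 s post-stimulus.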
Kir21 block = Kir2.1 (mouse) channel inhibition; P35561; HEK293-Kir2.1, FluxOR thallium flux fluorescence; hits give low values; B-score at 10 µM; 310,000 tested, 0.85% active; AID 1672;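 active means fluorescence ratio B-score at or below minus 3 SD of library scores, with starting-brightness B-score within 2 SD, cut at about -4.2 in these data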;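 further: channel flux triggered by added potassium and thallium sulfate stimulus; B-score of peak minus minimum fluorescence over baseline after thallium stimulus; more negative B-score means stronger Kir2.1 block with less thallium influx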
Target sequence (P35561 whole entry, looked up): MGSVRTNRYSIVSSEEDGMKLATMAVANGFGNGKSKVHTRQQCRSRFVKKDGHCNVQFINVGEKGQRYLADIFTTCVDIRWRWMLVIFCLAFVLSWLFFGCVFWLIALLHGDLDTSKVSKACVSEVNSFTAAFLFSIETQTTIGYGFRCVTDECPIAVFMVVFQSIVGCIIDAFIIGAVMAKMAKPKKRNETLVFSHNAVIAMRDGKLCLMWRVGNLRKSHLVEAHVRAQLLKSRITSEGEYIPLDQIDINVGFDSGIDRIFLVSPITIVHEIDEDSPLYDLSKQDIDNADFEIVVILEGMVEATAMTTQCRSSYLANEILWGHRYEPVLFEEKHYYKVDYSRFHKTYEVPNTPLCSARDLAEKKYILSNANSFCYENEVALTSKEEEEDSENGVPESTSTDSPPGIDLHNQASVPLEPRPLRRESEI
KCNQ1 block = human KCNQ1 channel inhibition; P51787; CHO-K1 KCNQ1, FluxOR thallium flux fluorescence; hits give high values; B-score at 10 µM; 310,000 tested, 1.3% active;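 active means compounds whose thallium flux B-score, printed positive for inhibition, exceeds three library SD while starting fluorescence stays within three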;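 further: channel opened by potassium depolarization with thallium stimulus after 20 min compound exposure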
KCNK3 inh = human KCNK3 channel inhibition, primary screen; O14649; CHO-KCNK3 thallium flux, FluxOR fluorescence; hits give low values; B-score at 10 µM; 340,000 tested, 0.84% active; AID 602410;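 active means B-score under library mean minus 4 SD, starting fluorescence ratio at most library mean plus 5 SD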;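 further: more negative B-score means stronger inhibition of thallium flux through KCNK3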
hERG rescue = shields human hERG channel from block by proarrhythmic agents. Q12809. CHO-hERG, FluxOR thallium flux, dofetilide IC70 present. activation (rescue from dofetilide block), less the hit threshold, % at 10 µM. 310,000 tested, 0.51% active;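 active means activation above the mean of controls blocked by dofetilide plus 5 SD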;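 further: thallium influx through hERG after potassium depolarization seen as dye fluorescence rise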
The depositor's hits bear a star; i = inactive; · = not tested or not shown.

SMILES	KCNK9 inh	KCNQ1 pot	Kir21 block	KCNQ1 block	KCNK3 inh	hERG rescue
O=C(NC(=S)Nc1ccccc1N1CCOCC1)c1cccs1	i	i	-0.3	i	i	2.9
CCc1ccc(OCCOCC(O)CN2CCN(Cc3ccc(Cl)cc3)CC2)cc1 (configuration not stated)	i	i	-9.06*	i	i	-14.2
Fc1cccc(/C=N/NC(=S)Nc2ccccc2Cl)c1	i	i	-0.57	i	i	6.8*
Cc1ccc(CN2CCSc3ccc(C(=O)NCCCN4CCOCC4)cc32)cc1	i	i	-3.48	i	i	-16.8
COc1ccc(OC)c(NC(=S)NC(=O)c2ccc(Br)o2)c1	i	i	-0.5	i	i	1.9
COc1ccc(-n2cc(-c3ccc(C)cc3)[n+]3c2SCC3)cc1	i	i	-1.36	7*	i	-19.5
Cc1ccccc1NC(=O)COc1ccccc1C	i	i	-0.26	i	i	0.9
COC(=O)c1cc(-c2ccc(S(=O)(=O)N3CCCC(C)C3)cc2)c(C(F)(F)F)s1 (configuration not stated)	i	i	0.42	6*	i	-11.7
CNC(=S)/N=C/NOCc1ccc(Cl)cc1Cl	i	i	0.28	8*	i	-32.6
Oc1c(C(Nc2cccc(C(F)(F)F)c2)c2ccncc2)ccc2cccnc12 (configuration not stated)	i	i	-1.3	13*	i	-3.6
CCOC(=O)c1ccc(N(CC(=O)NCC2CCCO2)C(=O)CCC(=O)Nc2cc(C)on2)cc1 (configuration not stated)	i	i	-2.21	i	i	-4.3
COc1ccc(Cn2c(=O)sc3ccccc32)cc1	i	i	0.23	i	i	-8.3
O=S(Cc1ccc(Br)cc1)Cc1nnc(SCc2c(F)cccc2Cl)n1-c1ccccc1 (configuration not stated)	i	i	-0.4	i	i	-16.7
CCC/C(O)=C1\C(=O)CCCC1=NCCc1c(C)[nH]c2ccc(C)cc12	i	i	1.62	i	i	-2.0
Cc1ccc(CNC(=O)Cn2nnc(C(=O)Nc3cc(C)ccc3C)c2N)cc1	i	i	-1.83	i	i	-1.9
COC(=O)Cc1ccc(NC(=S)NNC(=O)c2ccccc2Br)cc1	i	i	1.25	i	i	-0.7
O=C(NCCc1ccc(Cl)cc1)C1COc2ccccc2O1 (configuration not stated)	i	i	-4.74*	i	i	-3.1
COc1ccc(Cn2c(SCC(=O)NCc3ccco3)nc3ccsc3c2=O)cc1	i	i	-0.02	i	i	-3.5
COc1ccccc1C(=O)NNC(=O)C(=O)NC1CCCCC1	i	20*	0.59	i	i	20.8*
COc1cc2c(cc1NC(=S)Nc1cccc3ccccc13)oc1ccccc12	i	i	-4.07	i	i	-4.6
CC(=O)c1ccccc1NS(=O)(=O)c1cccc2nsnc12	i	i	0.84	i	i	-3.1
Cc1noc(C)c1COc1cccc(C(=O)Nc2ccc(Br)cc2F)c1	·	·	·	·	-9.22*	·
c1ccc(COc2ncnc3c2ncn3CCCNCc2ccc3c(c2)OCO3)cc1	·	·	·	·	i	·
COc1cc(C(=O)N=c2sc3c(C)ccc(OC)c3n2C)cc(OC)c1OC	i	i	0.12	i	i	-8.9
Cc1nn(C)cc1CN(C)Cc1c(C(=O)N(C)Cc2ccccc2)nc2ccccn12	i	i	1.82	i	i	6.5*
SMILES	KCNK9 inh	KCNQ1 pot	Kir21 block	KCNQ1 block	KCNK3 inh	hERG rescue
CC(=O)Nc1cccc(C(=O)NNC(=O)c2ccccc2-n2cccc2)c1	·	·	·	·	i	·
Cc1cc(Cl)ccc1OCCCC(=O)NNC(=O)c1ccncc1	·	·	·	·	i	·
NC(=O)NN=C1CC2CC1C1C=CCC21 (configuration not stated)	·	·	·	·	i	·
COc1ccc(-c2cc(C(=O)OCC(=O)N3CCOCC3)c3ccccc3n2)cc1	·	·	·	·	i	·
CC(C)(C)c1ccccc1OCCOCCSc1ncccn1	-7.5*	i	0.24	i	i	-9.9
O=c1c(-c2ccccc2)nc(-c2ccccc2)cn1O	i	i	-0.51	i	i	4.9*
CC1(CCc2ccccc2)NC(=S)N(c2ccccc2)N1 (configuration not stated)	i	i	-0.41	i	i	-7.9
COCc1c(C(=O)Nc2cccc(S(=O)(=O)N3CCCCC3)c2)oc2ccccc12	·	·	·	·	-9.3*	·
CCc1ccc2c(c1)Sc1ccccc1CC2N1CCN(C)CC1 (configuration not stated)	i	i	-2.87	i	i	-19.9
COc1ccc(NC(=O)CC2C(=O)N(C)C(=S)N2CCc2ccc(F)cc2)cc1 (configuration not stated)	i	i	1.23	i	i	-8.3
CCOC(=O)C1=C(C)N=c2s/c(=C\c3ccncc3)c(=O)n2C1c1ccc2c(c1)OCO2 (configuration not stated)	i	i	-0.76	8*	i	-13.5
Cc1ccc(C2=Nc3ccccc3N(C(=O)c3ccccc3)C(C)C2)cc1 (configuration not stated)	i	i	0.14	i	i	-6.0
CCOc1ccc(Br)cc1S(=O)(=O)Nc1ccc(NC(=O)c2ccccc2C)cc1	-7.38*	i	-0.63	i	i	-11.1
COc1ccc(Nc2nc(NCc3ccco3)nc(N)c2[N+](=O)[O-])cc1	-7.79*	i	0.03	i	i	-10.4
C=CCc1ccc(OCCOCCOc2cccc3cccnc23)c(OC)c1	i	i	-4.93*	i	i	-15.4
Cc1ccc(-n2c(SCc3cn4ccsc4n3)nc3ccccc3c2=O)cc1	i	i	-0.01	7*	i	-12.4
O=C(NCc1ccc(Cl)cc1)C1CCN(S(=O)(=O)c2cccnc2)CC1	i	i	0.57	i	i	-2.3
C[C@@H](CN1C2=NC[C@H](Cc3ccccc3)N2C[C@H]1Cc1ccc(O)cc1)NC(=O)CCC1CCCCC1	i	i	-4.49*	i	i	-13.4
CCC(C(=O)NCCCN(CC)Cc1ccccc1)n1nc(C)c2sc3ccccc3c2c1=O (configuration not stated)	i	i	-9.54*	i	i	-7.6
COCCCNC(=S)N1CCC(C(=O)c2ccc(Cl)cc2)CC1	i	i	-0.24	i	i	-9.1
O=C(C1COc2ccccc2O1)N1CCN(Cc2ccc3c(c2)OCO3)CC1 (configuration not stated)	i	i	-0.45	i	i	-4.8
Cc1cc(C(=O)N2CCN(C(c3ccccc3)c3ccccc3)CC2)no1	i	i	-1.52	i	i	-8.3
N=c1n(CCO)c2ccccc2n1Cc1ccc(Cl)cc1	i	i	-2.14	i	i	-13.2

Screening data from PubChem.
